Laboratory results reported in ChEMBL document CHEMBL5506013, “Mitochondria-Selective Dicationic Small-Molecule Ligand Targeting G-Quadruplex Structures for Human Colorectal Cancer Therapy” (J Med Chem, 2024).
Activity calls are given as the source filed them. No cut-off for these calls is given here.

Columns and labels:
Quadruplex DNA [1] = test: Binding affinity to Mito 0.5-16 G4 DNA (unknown origin) assessed as increase in CD signal at 5 uM at 290 nM by circular dichroism spectroscopic analysis; format: nucleic-acid assay
HepG2 = test: Antiproliferative activity against human HepG2 cells measured after 48 hrs by MTT assay; format: functional, cell-based; settings: HepG2, 48 h
In short: (§1)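 Cells exposed to the ligands for 48 h. Viability was read by MTT, and the IC50 was derived from the response.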

HCT-116 [2] = test: Induction of DNA damage in human HCT-116 assessed as increase in tail length at upto 4 uM incubated for 72 hrs by comet assay; format: functional, cell-based
In short: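 HCT116 cells exposed to ligand at 0-4 uM for 72 h. DNA damage assessed by comet assay with DAPI staining (excitation 405 nm), imaged at 200x, tail length measured.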

DNA [3] = test: Binding affinity to SS19 DNA (non-G4 DNA) (unknown origin) assessed as increase in fluorescence intensity by fluorescence spectrophotometric analysis; format: nucleic-acid assay
In short: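 Oligonucleotides were pre-annealed at 95 °C for 10 min, then cooled slowly. Ligand (5 uM) was mixed with 20 uM DNA in buffer. Emission was collected over 550–800 nm, and enhancement was taken at 650 nm as F/F0.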

Quadruplex DNA [4] = test: Binding affinity to Mito 0.5-15 G4 DNA (unknown origin) assessed as change in melting temperature at 5 uM by circular dichroism spectroscopic analysis; format: nucleic-acid assay
HCT-116 [5] = test: Induction of cell cycle arrest in human HCT-116 cells assessed as accumulation of cells at G0/G1 phase measured after 72 hrs by PI staining based flow cytometry analysis; format: functional; settings: dose 1-4 µM
In short: (§2)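 HCT116 cells treated at 0-4 uM for 72 h. Cell-cycle distribution measured by flow cytometry and G0/G1 percentage recorded.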

[6] = Drug localization in nucleus of human HCT-116 cells at 1 to 8 uM incubated for 1 hrs by hoechst33342 staining based live cell imaging analysis; format: ADME, subcellular; settings: hct-116, 1 h, dose 1-8 µM
Quadruplex DNA [7] = test: Binding affinity to Mito 78 G4 DNA (unknown origin) assessed as change in melting temperature at 5 uM by circular dichroism spectroscopic analysis; format: nucleic-acid assay
HCT-116 [8] = test: Downregulation of ND1 mRNA level in human HCT-116 cells at 0 to 4 uM measured after 48 hrs by qRT-PCR analysis; format: functional, cell-based; settings: dose 0-4 µM
[9] = Drug localization in endoplasmic reticulum of living human HCT-116 cells assessed as colocalization at 4 uM incubated for 1 hr by ER-tracker blue staining based analysis; format: ADME, subcellular; settings: hct-116, 1 h
In short: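 Live HCT116 cells co-stained with ligand and ER-Tracker Blue. Colocalization assessed by confocal imaging.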

[10] = Toxicity in BALB/c nude mouse assessed as change in mean red blood cell hemoglobin concentration at 5 mg/kg, iv administered every two days for 16 days; format: organism-based; settings: in vivo, 384 h, time 16 day
In short: (§3)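 HCT116 xenograft-bearing male Balb/c nude mice (6/group) dosed iv at 5 mg/kg every two days or with PBS. Whole blood collected at sacrifice on day 16 for hematology parameters.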

HCT-116 [11] = test: Induction of cell cycle arrest in human HCT-116 cells assessed as accumulation of cells at G0/G1 phase at 1 to 4 uM measured after 72 hrs by PI staining based flow cytometry analysis (reference value: 50.66%); format: functional; settings: dose 1-4 µM; in short: as §2
DNA [12] = test: Binding affinity to HP19 DNA (non-G4 DNA) (unknown origin) assessed as change in melting temperature at 5 uM by circular dichroism spectroscopic analysis; format: nucleic-acid assay
Quadruplex DNA [13] = test: Binding affinity to mito 0.5-16 G4 DNA (unknown origin) assessed as dissociation constant measured upto 150 secs by isothermal titration calorimetry assay; format: nucleic-acid assay
Quadruplex DNA [14] = test: Binding affinity to mito 78 G4 DNA (unknown origin) assessed as dissociation constant measured upto 150 secs by isothermal titration calorimetry assay; format: nucleic-acid assay
[15] = Toxicity in BALB/c nude mouse assessed as change in neutrophil count at 5 mg/kg, iv administered every two days for 16 days; format: organism-based; settings: in vivo, 384 h, time 16 day; in short: as §3
[16] = Toxicity in BALB/c nude mouse assessed as change in mean platelet volume at 5 mg/kg, iv administered every two days for 16 days; format: organism-based; settings: in vivo, 384 h, time 16 day; in short: as §3
HCT-116 [17] = test: Downregulation of ND4L mRNA level in human HCT-116 cells at 0 to 4 uM measured after 48 hrs by qRT-PCR analysis; format: functional, cell-based; settings: dose 0-4 µM
DNA [18] = test: Binding affinity to SS19 DNA (non-G4 DNA) (unknown origin) assessed as change in melting temperature at 5 uM by circular dichroism spectroscopic analysis; format: nucleic-acid assay
Quadruplex DNA [19] = test: Binding affinity to mito 81 G4 DNA (unknown origin) assessed as increase in fluorescence intensity by fluorescence spectrophotometric analysis; format: nucleic-acid assay
In short: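 Fluorescence titration in buffer. Ligand at 5 uM mixed with 20 uM pre-annealed DNA (95 °C for 10 min, slow cooling). Emission collected at 550-800 nm and monitored at 650 nm. Result reported as fold enhancement F/F0 over ligand alone.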

HCT-116 [20] = test: Downregulation of ND2 mRNA level in human HCT-116 cells at 0 to 4 uM measured after 48 hrs by qRT-PCR analysis; format: functional, cell-based; settings: dose 0-4 µM
[21] = Antiproliferative activity against human HFF-1 cells measured after 48 hrs by MTT assay; format: toxicity, cell-based; settings: HFF-1 cells; in short: as §1
HFF-1 = test: Downregulation of ND5 mRNA level in human HFF-1 cells at 0 to 4 uM measured after 48 hrs by qRT-PCR analysis; format: functional, cell-based; settings: dose 0-4 µM
[22] = Drug localization in nucleus of living human HCT-116 cells assessed as colocalization at 4 uM incubated for 1 hr by Hoechst33342 staining based analysis; format: ADME, subcellular; settings: hct-116, 1 h
HCT-116 [23] = test: Induction of morphological changes in human HCT-116 cells at 4 uM by microscopy based analysis; format: functional, cell-based
In short: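 HCT116 and HFF1 cells treated with ligand at 4 uM alongside untreated controls. Morphology examined by microscopy at 100x.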

Quadruplex DNA [24] = test: Binding affinity to mito 81 G4 DNA (unknown origin) assessed as dissociation constant measured upto 150 secs by isothermal titration calorimetry assay; format: nucleic-acid assay
HCT-116 [25] = test: Induction of mitochondrial permeability transition pore opening in human HCT-116 cells measured after 48 hrs by calcein-AM staining based assay; format: functional, cell-based; settings: dose <= 4.0 µM
Quadruplex DNA [26] = test: Binding affinity to mito 55 G4 DNA (unknown origin) assessed as dissociation constant measured upto 450 secs by surface plasmon resonance assay; format: nucleic-acid assay
In short: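 Surface plasmon resonance in buffer at 25 °C. Four G4-mtDNAs (Mito 78, Mito 55, Mito 29, Mito 0.5-16) and the hairpin HP19 served as substrates. Kd was derived from the sensorgrams.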

HCT-116 [27] = test: Induction of apoptosis in human HCT-116 cells measured after 72 hrs by annexin V-BUV396 and 7-AAD staining based flow cytometry analysis; format: functional, cell-based; settings: dose <= 4.0 µM
In short: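 HCT116 cells treated at 0-4 uM for 72 h, stained with Annexin V-BUV396 and 7-AAD, and the apoptotic fraction quantified by flow cytometry.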

HCT-116 [28] = test: Inhibition of glycolysis in human HCT-116 cells assessed as reduction in glucose consumption at upto 4 uM measured after 3 hrs by Seahorse XFe24 analyzer; format: functional, cell-based
[29] = Toxicity in BALB/c nude mouse assessed as effect on spleen at 5 mg/kg, iv measured after 16 hrs post injection by H and E staining based analysis; format: organism-based; settings: in vivo
[30] = Toxicity in BALB/c nude mouse assessed as change in platelet count at 5 mg/kg, iv administered every two days for 16 days; format: organism-based; settings: in vivo, 384 h, time 16 day; in short: as §3

C(=C\c1ccc2ccccc2[n+]1CCCCCCCC[n+]1c(/C=C/c2ccc(N3CCCCC3)cc2)ccc2ccccc21)/c1ccc(N2CCCCC2)cc1.[I-].[I-]
Activity (Quadruplex DNA [1]): Active
IC50 (HepG2): > 40 µM
Activity (HCT-116 [2]): Active
Activity (DNA [3]): inactive
ΔTm (Quadruplex DNA [4]): 3.6 °C
Activity (HCT-116 [5]): Dose-Dependent Effect
Drug uptake [6]: Not Active
ΔTm (Quadruplex DNA [7]): 11.3 °C
Activity (HCT-116 [8]): Active
Drug uptake [9]: Not Active
Activity [10]: Non-Toxic
Activity (HCT-116 [11]): 66.01%
ΔTm (DNA [12]): 0.5 °C
Kd (Quadruplex DNA [13]): 0.06 µM
Kd (Quadruplex DNA [14]): 0.06 µM
Activity [15]: Non-Toxic
Activity [16]: Non-Toxic
Activity (HCT-116 [17]): Active
ΔTm (DNA [18]): 0.5 °C
Activity (Quadruplex DNA [19]): Active
Activity (HCT-116 [20]): Active
IC50 at 48 h [21]: 32.7 µM
Activity (HFF-1): Active
Drug uptake [22]: Not Active
Activity (HCT-116 [23]): Active
Kd (Quadruplex DNA [24]): 0.06 µM
Activity (HCT-116 [25]): Dose-Dependent Effect
Kd (Quadruplex DNA [26]): 0.17 µM
Activity (HCT-116 [27]): Dose-Dependent Effect
inhibition (HCT-116 [28]): Active
Activity [29]: Non-Toxic
Activity [30]: Non-Toxic
